Ecoli rRNA inh – inhibits bacterial ribosomal RNA function over humanized ribosomes. GFP signal change (wild-type ribosome), % (test concentration not listed). 350,000 compounds, 1.6% hits. AID 720706. E. coli WT GFP vs humanized-ribosome RFP mutants, fluorescence, 24 h; hits give low values; DMSO median 0, no signal -100;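 active means significant combined selectivity score with lowered wild-type GFP, culture density cut under 30%, mutant RFP and density less affected; inactive means any of these conditions unmet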
dFosB activator – activators of mouse delta FosB homodimer | P13346 | purified delta FosB, TAMRA-CDK5 oligo fluorescence polarization; percent of positive-control signal above neutral wells | activation, % at 25 µM | 340,000 compounds, 0.99% hits;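 active means mean activation above about 17%, with every replicate also reaching it, limit read from the data, passing the limit was not always enough; inconclusive means only one of the two conditions met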
SR-BI DiI inh – blocks mouse SR-BI lipid uptake from DiI-HDL. Q61009. ldlA[mSR-BI] CHO cells, DiI-HDL uptake fluorescence, 3 h. inhibition, % at 12.5 µM. 320,000 compounds, 0.96% hits. AID 488896;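 active means mean replicate inhibition of at least 70% and a set share of replicates each scoring 70 or more; inconclusive means meets just one of the two criteria; inactive means fails both criteria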;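 further: 0% = median of neutral control wells and 100% = median of positive control wells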
Target sequence (Q61009 whole entry, looked up): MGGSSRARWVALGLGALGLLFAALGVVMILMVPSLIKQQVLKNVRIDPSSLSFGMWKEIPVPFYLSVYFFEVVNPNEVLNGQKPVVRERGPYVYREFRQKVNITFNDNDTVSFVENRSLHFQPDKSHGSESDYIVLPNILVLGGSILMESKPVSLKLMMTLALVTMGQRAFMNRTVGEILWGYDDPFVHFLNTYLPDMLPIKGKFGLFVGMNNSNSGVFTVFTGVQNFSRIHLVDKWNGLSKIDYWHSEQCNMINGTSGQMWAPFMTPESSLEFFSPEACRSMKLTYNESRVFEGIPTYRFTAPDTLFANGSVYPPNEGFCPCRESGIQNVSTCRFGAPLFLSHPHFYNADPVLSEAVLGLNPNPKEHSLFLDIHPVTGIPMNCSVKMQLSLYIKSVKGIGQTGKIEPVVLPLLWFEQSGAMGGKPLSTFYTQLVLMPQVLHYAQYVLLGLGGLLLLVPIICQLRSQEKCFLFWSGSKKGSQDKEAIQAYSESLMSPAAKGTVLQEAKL
SR-BI DiI-HDL act – enhances SR-BI lipid uptake from DiI-HDL; CHO ldlA[mSR-BI] cells, DiI-HDL uptake fluorescence, 3 h; 100 = double the neutral-control signal; activation, % at 12.5 µM; 320,000 compounds, 0.096% hits; AID 504775;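 active means mean replicate activation of at least 60% and every replicate at or above 60%; inconclusive means mean or all-replicate condition met, but not both; inactive means mean below 60% and not all replicates reaching 60%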;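 further: 0% = median plate neutral-control signal and 100% = twice that signal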
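material = CHO ldlA[mSR-BI] cells | medium = Ham's F12 with 0.5% BSA, HEPES 25 mM, pH 7.4 | reagent = fluorescent DiI-HDL, 10 µg/mL final | compound dosing = single-point compound dose | incubation = 3 h, 37 °C | measured by = bottom-read fluorescence, 550/595 nm | measure = HDL uptake via cellular fluorescence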
PvdQ inh – blocks Pseudomonas aeruginosa PvdQ acylase activity | 340,000 compounds, 0.063% hits | inhibition, % at 10 µM | purified PvdQ acylase, fluorescence plate reader; in the data active means inhibition above about 30%, passing the limit was not always enough; inconclusive means no clear call, values can overlap the other calls;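 further: 0% = vehicle neutral wells and 100% = reference inhibitor wells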
Xi reactivation – reactivates the inactive X chromosome in mouse fibroblasts; XiGFP mouse fibroblasts, % GFP-positive cells imaging, 3 d; cells co-treated with 5-aza-dC sensitizer; scaled so ellipticine positive control = 100%; activation, % at 7.58 µM; 360,000 compounds, 0.055% hits;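 active means mean normalized replicate activation at least 10% and every replicate at or above 10%; inconclusive means only one of the two criteria met; inactive means mean below 10% and not all replicates reach 10%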;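 further: 0% = median of on-plate neutral control wells and 100% = ellipticine 6 µM median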
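Schedule: 3 d treatment, 15 min room-temperature fixation; system: 68-5-11 XiGFP fibroblast line; buffer or medium: DMEM plus 5-aza-dC sensitizer; control set: ellipticine 6 µM positive control; compound: one concentration, pinned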
HepG2 tox – kills or reduces viability of HepG2 cells; shares compounds with Ecoli rRNA inh; ATP luminescence, 72 h; activity change, negative = cytotoxicity, unspecified at 26 µM; 30 tested, under 10 active;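 active means compounds whose fitted half-maximal signal-loss concentration is at most twice their highest valid dose; inconclusive means flat curve with 30 to 70% signal loss, or poor fit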
AID977621 – wild-type E. coli growth inhibition versus H69 humanized strain – H69 mutant RFP, wild-type GFP, cherry-pick, dose response. shares compounds with Ecoli rRNA inh. AID 977621. fluorescence, 24 h. 1,900 tested, under 10 active. activity change, negative = inhibition at 50 µM;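 active means Wild-type ribosome reporter drop at least double the humanized mutant ribosome reporter drop, growth loss under a set limit; inconclusive means no clear call, values can overlap the other calls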;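 further: wild-type GFP and H69 mutant RFP strains grown together 50/50 in each well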
AID977628 – growth of wild-type and h24-humanized E. coli strains – h24 mutant RFP vs wild-type GFP, cherry-pick, dose response; shares compounds with Ecoli rRNA inh; E. coli WT GFP strain growth, fluorescence, 24 h; activity change, negative = inhibition at 50 µM; 1,900 tested, under 10 active; AID 977628;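 active means compound lowering the normal-ribosome reporter at least twice as much as the humanized-ribosome reporter, growth loss under a set limit; inconclusive means no clear call, values can overlap the other calls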;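 further: wild-type GFP and h24 humanized RFP strains co-cultured 1 to 1 per well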
* marks the source's active call; other numbers are inactive results; ? = inconclusive; nt = no result shown; [ ] = another dose, or the depositor's remark. A selection: hits, their analogues and other compounds. The true share with any hit is near 2.6%.

SMILES	Ecoli rRNA inh	dFosB activator	SR-BI DiI inh	SR-BI DiI-HDL act	PvdQ inh	Xi reactivation	AID977621	AID977628	others
CCNC(=O)c1ccccc1-c1nc(-c2ccccc2Cl)no1	nt	-2	22	-22	-9	nt	nt	nt
CC(C)CCOc1cccc(OCC(=O)O)c1	1	6	-19	19	-18	0	nt	nt
CN(Cc1ccc(F)cc1)Cc1nc(-c2ccccc2)no1	-18	-2	-4	4	-12	0	nt	nt
COc1ccc2cc(CO)c3cc(OC)c(OC)cc3c2c1	-28*	-8	51	-51	-16	0	-1.8	nt
COc1cc2ccccc2cc1C(=O)NC1CCCCC1	-28*	-1	35	-35	-8	0	-16	-9.7
COc1ccccc1OCC(=O)Nc1ccc(S(=O)(=O)N2CCCCCC2)cc1	-19*	-12	67	-67	-4	nt	-15	nt
CCc1ccc(NC(=S)NCc2ccccc2)cc1	3	2	-17	17	11	0	nt	nt
COc1ccc2cc(C(=O)C3CCCN(C(=O)c4cccnc4)C3)ccc2c1 (stereo not given)	-12	-8	-8	8	3	0	nt	nt
O=C(CSCc1cnn(-c2ccccc2)c1-n1cccc1)NCc1cccnc1	-25*	-8	9	-9	15	0	8.3	-2.9
COc1ccc(/C(C)=N/Nc2nc(C)c(C(C)=O)s2)cc1	-23	-17	55	-55	-5	0	nt	nt
COc1cc2c(cc1NC(=O)COC(=O)Cn1cnc3ccccc31)oc1ccccc12	nt	15	48	-48	4	nt	nt	nt
CCCC(=NCCc1c(C)[nH]c2ccccc12)C1=C(O)CC(c2ccccc2)CC1=O (stereo not given)	nt	-6	38	-38	-11	nt	nt	nt
COc1ccc(NC(=O)c2ccc(-c3ccc([N+](=O)[O-])cc3)o2)cc1	-26*	-6	nt	nt	-4	nt	nt	?
Cc1ccc(C2(c3noc(CN(C)Cc4cccnc4)n3)CCCC2)cc1	-31*	1	nt	nt	-10	0	nt	?
C[C@@H]1CN([C@@H](C)CO)C(=O)c2cc(NS(=O)(=O)c3cccs3)ccc2O[C@@H]1CN(C)C(=O)Nc1ccccc1	0	nt	nt	nt	nt	0	nt	nt
O=C(C[C@H]1C=C[C@@H](NS(=O)(=O)c2ccc(F)cc2)[C@H](CO)O1)N1CCN(c2ccccc2)CC1	-2	nt	nt	nt	nt	1	nt	nt
Cc1cc(C)c(OCCNC(=O)c2ccccc2Sc2ccccc2C#N)c(C)c1	-25*	6	17	-17	-9	0	nt	nt	HepG2 tox=21
NC(=S)N/N=C/c1c[nH]c2ccc(OCc3ccccc3)cc12	nt	-6	?	-78	-1	nt	nt	nt
O=C1NCCCc2c1oc1cc(Br)c(O)c(Br)c21	nt	-10	6	-6	-3	nt	nt	nt
CN(C)CCCN(C(=O)CCOc1ccccc1)c1nc2c(F)cccc2s1	-14*	-3	nt	nt	-20	0	-8.5	?
C[C@@H]1CCCCO[C@H](CN(C)CC2CC2)[C@H](C)CN([C@@H](C)CO)C(=O)c2cc(NC(=O)Nc3cccc4ccccc34)ccc2O1	-27*	nt	nt	nt	nt	0	nt	nt	HepG2 tox=-14
Cc1noc(C)c1NC(=O)Nc1ccc2c(c1)C(=O)N([C@H](C)CO)C[C@@H](C)[C@H](CN(C)C(=O)Nc1ccc3c(c1)OCO3)OCCCC[C@@H](C)O2	-2	nt	nt	nt	nt	0	-8.3	?
CC1=C(C(=O)OCC2CCCCC2)C(c2ccccc2F)NC(=O)N1 (stereo not given)	2	nt	nt	nt	nt	0	nt	nt
O=C(N/N=C/c1ccc2c(c1)OCO2)c1sc2cc(Cl)ccc2c1Cl	nt	-4	-36	36	8	0	nt	nt
Cc1ccc(C(=O)N/N=C\c2cccc(OC(=O)c3cccc(F)c3)c2)cn1	5	-17	nt	nt	-12	1	nt	nt
SMILES	Ecoli rRNA inh	dFosB activator	SR-BI DiI inh	SR-BI DiI-HDL act	PvdQ inh	Xi reactivation	AID977621	AID977628	others
CCOC(=O)c1cnc2ccc(OCC)cc2c1NCCCN1CCOCC1	-22*	2	-3	3	-11	0	2	?
O=S(=O)(Cc1ccccc1)N1CCCCN2[C@@H](CO)[C@@H](c3ccc(-c4cccnc4)cc3)[C@@H]2C1	-28*	nt	nt	nt	nt	0	-0.82	?
C[C@H]1CN([C@@H](C)CO)C(=O)c2c(c3ccccc3n2C)-c2ccccc2CO[C@@H]1CN(C)Cc1ccccc1	-42*	nt	nt	nt	nt	0	?	?
Cc1c(Cc2ccccc2)sc(NC(=O)Cc2ccccc2)c1C(N)=O	-18*	-3	nt	nt	-12	nt	-4.5	-11
O=C(Nc1ccccc1F)N1CCCCN2[C@H](CO)[C@H](c3ccc(C#Cc4cccnc4)cc3)[C@H]2C1	-9	nt	nt	nt	nt	0	nt	nt
Cc1cc(NC(=O)CCCn2cc([N+](=O)[O-])cn2)n(Cc2ccc(F)cc2)n1	-23*	2	10	-10	0	0	0.39	?
CCOc1cccc(/C=C/c2ccc3cccc(O)c3n2)c1O	-54	-8	14	-14	0	1	nt	nt
O=[N+]([O-])c1cccc(-c2ccc3nnc(SCc4ccccn4)n3n2)c1	13	5	nt	nt	-4	0	nt	nt
Fc1ccccc1CN1CCCC(NC2CCC2)C1 (stereo not given)	6	-3	4	-4	-2	0	nt	nt
CN1N=C2c3ccccc3CCC2C1c1ccc(F)cc1 (stereo not given)	-16*	nt	nt	nt	nt	0	-9.4	?
O=C(Nc1ccc(Br)cc1)C1CC(O)CN1C(=O)Oc1ccccc1 (stereo not given)	4	-9	1	-1	7	0	nt	nt
Cc1cccc(-c2ccc([C@H]3[C@@H](CO)N4CCCCN(S(=O)(=O)c5ccccc5C)C[C@H]34)cc2)c1	-41	nt	nt	nt	nt	0	0.84	nt

Source: PubChem
